Experimental data from ChEMBL document CHEMBL3120104, “Discovery of the first C-nucleoside HCV polymerase inhibitor (GS-6620) with demonstrated antiviral response in HCV infected patients” (J Med Chem, 2014).
Values after ≈ are worked out from the molar mass of the structure shown.

Experiments:
[1] = Lipophilicity, log D of the compound by HPLC/UV method; assay type: physicochemical
Method in brief: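 A 10 mM DMSO stock was diluted 1:100 into 1:1 acetonitrile/water, shaken 30 min, and analysed by HPLC/UV on a C18 column with 20 mM ammonium acetate/acetonitrile mobile phase.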

Syrian golden hamster [2] = test: Cmax in golden syrian hamster assessed as liver triphosphate level at 1 mg/kg, iv by LC/MS/MS analysis; assay type: ADME, organism-based, Mesocricetus auratus; set-up: dose 1 mg/kg, route intravenous; settings: in vivo
Method in brief: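 Golden Syrian hamsters in groups of 12, dosed iv at 1 mg-equiv/kg in EtOH/PEG400/water adjusted to pH 4 with HCl (0.5 mg-equiv/mL). Liver homogenised in ice-cold 70% MeOH with 0.1% KOH, 67 mM EDTA and 0.25 μM Cl-ATP internal standard, then centrifuged, dried and reconstituted. Triphosphate measured by LC/MS/MS; endogenous ATP checked for sample stability.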

[3] = Half life in human intestinal S9 fraction at 2 uM by LC/MS/MS analysis; assay type: ADME, Intestine
Method in brief: (§1)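 Compound at 2 μM was incubated with human intestinal or hepatic S9 fraction plus NADPH and UDPGA for 90 min at 37 °C. Time-point samples were quenched in aqueous acetonitrile/methanol with internal standard and analysed by LC/MS/MS. Half-life came from an exponential first-order fit, and hepatic extraction was predicted from half-life using the well-stirred model.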

Hepatitis C virus = test: Antiviral activity against HCV genotype 1b infected in human HuH7 cells assessed as inhibition of viral replication after 3 days by luminescence assay; assay type: functional, organism-based, Hepacivirus hominis; settings: Huh-7, 72 h
Method in brief: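 Multiplex replicon assay carrying a renilla luciferase reporter, with stable GT1b, 1a and 2a replicons and chimeric 2b, 3a, 4a, 5a and 6a replicons. 2000 replicon cells/well in medium without Geneticin. Ten-step 1:3 serial dilutions, four replicates, 0.44% DMSO final. Incubated 3 days at 37 °C, 5% CO₂. Luminescence normalised to DMSO wells and to protease-inhibitor (ITMN-191) wells. EC50 from a four-parameter Hill fit.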

[4] = Permeability across apical to basolateral side in human Caco2 cells at 10 uM after 1 to 2 hrs by LC/MS/MS analysis; assay type: ADME, cell-based; settings: Caco-2, read-out: permeability
Method in brief: (§2)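 Caco-2 monolayers were grown at least 21 days, and membrane integrity was checked by TEER after buffer equilibration. Test compound was dosed at 10 μM on the apical or basolateral side, in duplicate wells. Receiver samples at 1 and 2 h were precipitated with acetonitrile plus internal standard and run by LC/MS/MS.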

Hepatocyte = test: Prodrug coversion in human hepatocytes assessed as triphosphate formation assesed per million cells at 10 uM incubated for 1 hr followed by compound washout by liquid chromatography coupled with mass spectrometry; assay type: ADME, cell-based; set-up: dose 10 uM
Method in brief: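 Confluent primary human hepatocytes (0.88 × 10⁶ cells/well, Williams E medium) were exposed to 10 μM compound for 1 h, then to drug-free medium for 23 h. Cells were collected during and after exposure and extracted. Triphosphate was quantified by LC/MS/MS and expressed per million cells.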

[5] = Oral bioavailability in golden syrian hamster at 5 mg/kg; assay type: ADME, organism-based, Mesocricetus auratus; settings: in vivo
[6] = Permeability across basolateral to apical side in human Caco2 cells at 10 uM after 1 to 2 hrs by LC/MS/MS analysis; assay type: ADME, cell-based; settings: Caco-2, read-out: permeability; method in brief: as §2
[7] = Aqueous solubility of the compound in phosphate buffer at pH 7 by reverse-phase UPLC-UV method; assay type: physicochemical
Method in brief: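 Excess solid was suspended in pH 7 phosphate buffer at ambient temperature, sonicated, then stirred for at least 2 h. After centrifugation, the supernatant was quantified by reverse-phase UPLC-UV.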

[8] = Cytotoxicity against human HuH7 cells after 3 days by fluorescence assay; assay type: cell-based; settings: Huh-7 cells
Method in brief: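 Huh-7 HCV replicon cells were seeded at 2000 cells/well in medium without Geneticin. Compounds were added as ten-point 1:3 DMSO dilutions in quadruplicate (final DMSO 0.44%), with […] as the 100% cytotoxicity control. After 3 days at 37 °C, cells were washed and given 400 nM calcein AM for 30 min at RT, and fluorescence read at ex 490/em 520 nm. Signal was normalized to DMSO and puromycin wells, and CC50 taken from a four-parameter Hill fit.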

[9] = Metabolic stability in human liver S9 fraction assessed as extraction at 2 uM after 90 mins by LC/MS/MS analysis; assay type: ADME, subcellular; settings: read-out: Stability; method in brief: as §1
Syrian golden hamster [10] = test: Cmax in golden syrian hamster assessed as liver triphosphate level at 5 mg/kg, po by LC/MS/MS analysis; assay type: ADME, organism-based, Mesocricetus auratus; set-up: dose 5 mg/kg, route oral; settings: in vivo
Method in brief: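 Groups of 12 Golden Syrian hamsters were dosed orally at 5 mg-equiv/kg. Vehicle was EtOH/PEG400/water buffered with 50 mM pH 4 citrate at 2.5 mg-equiv/mL. Liver was homogenized in four volumes of ice-cold 0.1% KOH/67 mM EDTA in 70% MeOH containing 0.25 μM Cl-ATP, then centrifuged, dried and reconstituted in 1 mM ammonium phosphate pH 7.0. Triphosphate was measured by LC/MS/MS, with endogenous ATP checked for sample stability.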

[11] = Oral absorption in beagle dog at 5 mg/kg, po by LC/MS/MS analysis; assay type: ADME, organism-based, Canis lupus familiaris; set-up: dose 5 mg/kg, route oral; settings: in vivo
Method in brief: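 Naive male beagle dogs were dosed once, orally at 5 mg/kg in EtOH/PEG 400/50 mM citrate buffer pH 4 (5/40/55), or intravenously at 0.5 mg/kg for reference. Plasma was sampled over 24 h and processed by acetonitrile precipitation. Bioavailability %F = AUC_po × Dose_iv / (AUC_iv × Dose_po).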

[12] = Metabolic stability in serum (unknown origin); assay type: ADME
[13] = AUC (0 to infinity) in portal vein cannulated beagle dog at 0.5 mg/kg, iv by LC/MS/MS analysis; assay type: ADME, organism-based, Canis lupus familiaris; set-up: time infinity, dose 0.5 mg/kg, route intravenous; settings: plasma
Method in brief: (§3)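 Naive male beagle dogs got a single intravenous infusion of 0.5 mg/kg in EtOH/PEG 400/water 5/20/75, adjusted to pH 4 with HCl. EDTA-K3 blood was collected over 24 h and plasma isolated. Plasma was precipitated with acetonitrile to a final 60%, filtered, dried, reconstituted in 20% acetonitrile and analysed.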

[14] = AUC (0 to infinity) in jagular vein cannulated beagle dog at 0.5 mg/kg, iv by LC/MS/MS analysis; assay type: ADME, organism-based, Canis lupus familiaris; set-up: time infinity, dose 0.5 mg/kg, route intravenous; settings: plasma; method in brief: as §3
[15] = target: DNA-directed RNA polymerase, mitochondrial (Homo sapiens) (UniProt O00411); test: Inhibition of mitochondrial RNA polymerase (unknown origin) assessed as inhibition of single nucleotide incorporation; settings: concentration not given here
DNA-directed RNA polymerase, mitochondrial (Homo sapiens), sequence (O00411 whole entry): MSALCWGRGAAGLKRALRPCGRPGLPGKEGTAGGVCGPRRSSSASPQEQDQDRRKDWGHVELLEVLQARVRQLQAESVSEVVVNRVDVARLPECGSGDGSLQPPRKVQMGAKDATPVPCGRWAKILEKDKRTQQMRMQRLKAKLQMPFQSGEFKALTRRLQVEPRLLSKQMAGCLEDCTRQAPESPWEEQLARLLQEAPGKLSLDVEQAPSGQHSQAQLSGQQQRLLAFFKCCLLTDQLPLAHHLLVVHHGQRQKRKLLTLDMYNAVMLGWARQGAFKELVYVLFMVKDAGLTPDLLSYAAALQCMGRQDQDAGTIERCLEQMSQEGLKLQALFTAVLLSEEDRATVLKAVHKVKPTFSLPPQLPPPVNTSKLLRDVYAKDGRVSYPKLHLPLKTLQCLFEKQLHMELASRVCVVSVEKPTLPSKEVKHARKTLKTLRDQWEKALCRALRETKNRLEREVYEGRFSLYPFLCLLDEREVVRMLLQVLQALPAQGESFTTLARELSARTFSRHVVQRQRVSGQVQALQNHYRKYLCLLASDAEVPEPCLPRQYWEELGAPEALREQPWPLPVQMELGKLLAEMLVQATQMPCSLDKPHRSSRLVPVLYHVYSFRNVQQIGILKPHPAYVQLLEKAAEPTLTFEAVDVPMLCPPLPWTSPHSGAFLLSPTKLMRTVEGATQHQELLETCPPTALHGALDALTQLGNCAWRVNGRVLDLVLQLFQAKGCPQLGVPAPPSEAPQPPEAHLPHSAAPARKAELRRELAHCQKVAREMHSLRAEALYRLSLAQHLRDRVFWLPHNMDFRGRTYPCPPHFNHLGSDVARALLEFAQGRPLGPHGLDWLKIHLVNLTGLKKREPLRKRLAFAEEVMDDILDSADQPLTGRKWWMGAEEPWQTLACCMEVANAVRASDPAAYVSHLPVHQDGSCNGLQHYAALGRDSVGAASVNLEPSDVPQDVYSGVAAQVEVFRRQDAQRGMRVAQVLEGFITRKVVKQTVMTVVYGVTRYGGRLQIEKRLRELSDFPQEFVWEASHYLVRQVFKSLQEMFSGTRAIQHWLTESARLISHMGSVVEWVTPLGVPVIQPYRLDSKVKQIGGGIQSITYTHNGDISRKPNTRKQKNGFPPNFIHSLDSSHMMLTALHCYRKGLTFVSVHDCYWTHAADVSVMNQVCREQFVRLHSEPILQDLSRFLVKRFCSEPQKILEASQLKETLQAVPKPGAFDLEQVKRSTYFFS
Method in brief: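 Reactions started with 500 μM (final) natural NTP or NTP analog. Time-point aliquots were quenched in EDTA/formamide, heated to 65 °C, resolved on 20% polyacrylamide/8 M urea gels, and product formation quantified by phosphorimaging.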

Huh-7 = test: Prodrug coversion in human HuH7 cells assessed as triphosphate formation at 10 uM after 24 hrs by liquid chromatography coupled with mass spectrometry; assay type: ADME, cell-based; settings: huh-7, 24 h
Method in brief: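 Huh-7 cells carrying the GT1b replicon, grown to confluency in 12-well plates (0.88 × 10⁶ cells/well). Exposed 24 h to 10 μM compound, then washed with ice-cold saline and extracted overnight in frozen 70% methanol. Dried extract resuspended in 1 mM ammonium phosphate pH 8.5. Triphosphate quantified by LC/triple-quadrupole MS.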

Row | Structure (SMILES) | logD [1] | Cmax (Syrian golden hamster [2]) | half-life at 2 µM [3] | EC50 (Hepatitis C virus) | Papp A→B at 10 µM [4] | Drug metabolism (Hepatocyte) | bioavailability [5] | Papp B→A at 10 µM [6] | solubility [7] | CC50 at 72 h [8] | hepatic extraction ratio at 1.5 h, 2 µM [9] | Cmax (Syrian golden hamster [10]) | Fa [11] | Stability [12] | AUC(0-inf) [13] | AUC(0-inf) [14] | inhibition [15] | Drug metabolism (Huh-7)
1 | C[C@H](NP(=O)(OC[C@H]1O[C@@](C#N)(c2ccc3c(N)ncnn23)[C@](C)(O)[C@@H]1O)Oc1ccccc1)C(=O)OC1CCCC1 (some centres not stated) | 2.2 | 2800 nM | 0.5 h | 450 nM | 0.37 ×10⁻⁶ cm/s | Active | 6% | 5.86 ×10⁻⁶ cm/s | 10 µg/mL (≈ 16.7 µM) | > 89000 nM | 0.95 | 840 nM | – | – | – | – | – | –
2 | COC(=O)[C@H](C)NP(=O)(OC[C@H]1O[C@@](C#N)(c2ccc3c(N)ncnn23)[C@](C)(O)[C@@H]1O)Oc1ccccc1 (some centres not stated) | 1.3 | 6350 nM | 3.17 h | 1370 nM | 0.41 ×10⁻⁶ cm/s | – | 0.9% | 4.64 ×10⁻⁶ cm/s | – | > 89000 nM | 0.9 | 290 nM | – | – | – | – | – | –
3 | CC[C@@H](C)OC(=O)[C@H](C)NP(=O)(OC[C@H]1O[C@@](C#N)(c2ccc3c(N)ncnn23)[C@](C)(O)[C@@H]1O)Oc1ccccc1 (some centres not stated) | 1.9 | – | 7.68 h | 980 nM | 0.75 ×10⁻⁶ cm/s | – | – | 37.5 ×10⁻⁶ cm/s | 151 µg/mL (≈ 257 µM) | > 89000 nM | 0.94 | 1870 nM | 8.1% | Stable | 0.46 µM·h | 0.14 µM·h | – | –
4 | CC(C)OC(=O)[C@H](C)NP(=O)(OC[C@H]1O[C@@](C#N)(c2ccc3c(N)ncnn23)[C@]2(C)OC(=O)O[C@H]12)Oc1ccccc1 (some centres not stated) | 2.6 | 1920 nM | – | 1410 nM | – | – | – | – | – | > 89000 nM | – | 590 nM | 29% | Stable | – | – | – | –
5 | C[C@H](NP(=O)(OC[C@H]1O[C@@](C#N)(c2ccc3c(N)ncnn23)[C@](C)(O)[C@@H]1O)Oc1ccccc1)C(=O)OCc1ccccc1 (some centres not stated) | 2.2 | – | 2.15 h | 330 nM | 3.35 ×10⁻⁶ cm/s | – | – | 25.3 ×10⁻⁶ cm/s | 0.05 µg/mL (≈ 0.0803 µM) | 63000 nM | 0.93 | 860 nM | – | – | – | – | – | –
6 | C[C@H](NP(=O)(OC[C@H]1O[C@@](C#N)(c2ccc3c(N)ncnn23)[C@](C)(O)[C@@H]1O)Oc1ccccc1)C(=O)OC(C)(C)C (some centres not stated) | 2.2 | – | > 10.2 h | > 89000 nM | 0.67 ×10⁻⁶ cm/s | – | – | 31.1 ×10⁻⁶ cm/s | 380 µg/mL (≈ 646 µM) | > 89000 nM | 0.84 | – | – | – | – | – | – | –
7 | C[C@@]1(O)[C@H](O)[C@@H](CO)O[C@@]1(C#N)c1ccc2c(N)ncnn12 | – | – | – | > 89000 nM | – | – | – | – | – | – | – | – | – | – | – | – | 0.03% | < 0.5 µM
